# Shown are actives, neighbours in structure and some others; about 3.5% of the full set was active somewhere.
# MrgX1 antagonist: blocks BAM8-22 activation of human MrgX1 receptor; Q96LB2; AID 588676; MRGX1-HEK293 calcium flux, Fluo-4, BAM8-22 antagonism; hits give low values; B-score at 10 µM; hit rate 1.3% among 310,000;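 active = calcium-response B-score plate-corrected more than 3 library SD below zero, starting fluorescence within 5 deviations, no agonist response on first addition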;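 note: peak minus trough fluorescence over baseline after final BAM8-22 challenge near maximal dose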
# Target sequence (Q96LB2 whole entry, looked up): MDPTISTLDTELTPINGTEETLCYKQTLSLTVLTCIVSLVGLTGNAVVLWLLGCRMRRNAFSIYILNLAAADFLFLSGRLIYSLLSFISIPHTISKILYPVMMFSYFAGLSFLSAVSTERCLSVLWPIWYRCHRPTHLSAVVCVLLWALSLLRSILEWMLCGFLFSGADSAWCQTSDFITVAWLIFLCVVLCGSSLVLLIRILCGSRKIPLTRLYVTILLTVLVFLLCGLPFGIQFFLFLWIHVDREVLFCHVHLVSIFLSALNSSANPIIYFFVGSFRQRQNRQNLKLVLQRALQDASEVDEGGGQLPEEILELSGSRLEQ
# MrgX1 allo act: allosterically activates human MrgX1 receptor signaling | Q96LB2 | MrgX1-HEK293, Fluo-4 calcium flux, FDSS; hits give high values | B-score at 10 µM | hit rate 0.63% among 310,000 | AID 588675;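 active = plate-corrected calcium response at least 3 library SD above typical, normal starting fluorescence, not activating the receptor alone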;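 note: compound read alongside a low EC10 to EC30 dose of BAM8-22 agonist; peak minus trough fluorescence over baseline measured at the second addition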
# RGS4 block: human RGS4 inhibition; P49798; HEK293 M3R/RGS4 inducible, Fluo-4 calcium flux; hits give high values; triggered by carbachol at its EC20; B-score at 10 µM; hit rate 0.45% among 310,000; AID 463165;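 active = B-score, a plate-corrected calcium signal, over three deviations above library mean, with baseline fluorescence within five deviations of library mean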;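 note: RGS4 expression induced by doxycycline in cells with stable M3 receptor; B-score is computed from the integrated fluorescence ratio over baseline after carbachol; higher B-score means a larger calcium signal and so more RGS4 inhibition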
# Target sequence (P49798 whole entry, looked up): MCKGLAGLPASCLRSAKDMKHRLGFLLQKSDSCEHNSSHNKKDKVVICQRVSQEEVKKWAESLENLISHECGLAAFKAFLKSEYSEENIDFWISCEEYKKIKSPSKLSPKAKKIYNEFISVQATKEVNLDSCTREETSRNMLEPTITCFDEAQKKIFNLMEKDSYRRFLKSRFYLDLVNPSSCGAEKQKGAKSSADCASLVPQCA
# RGS4 act: RGS4 potentiation or activation; HEK293 M3R/inducible RGS4, carbachol calcium flux Fluo4; hits give low values; B-score at 10 µM; hit rate 0.92% among 310,000; AID 463111;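 active = B-score of the integrated calcium signal more than 4 SD below the library mean, with starting fluorescence not abnormally high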;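 note: negative B-score means reduced calcium response which marks RGS4 activation or potentiation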
#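 Also added: carbachol at ECmax as muscarinic agonist stimulus; Assay system: HEK293 cells with stable M3R and inducible RGS4; Timing: overnight RGS4 induction, 30 min dye load 37 °C, 20 min compound RT; Measured by: Fluo4-AM (2 µM) calcium-flux fluorescence, kinetic read.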
# MrgX1 ag: agonists of human MrgX1 receptor; AID 588627; B-score at 10 µM; MrgX1-HEK293 cells, Fluo-4 calcium fluorescence, agonist mode; hits give high values; hit rate 0.44% among 310,000; Q96LB2;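 active = calcium response B-score plate-corrected fluorescence ratio at least 3 library SD, with starting fluorescence B-score inside 5 SD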
#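 System – MrgX1-expressing HEK293 cells · Incubation – cells plated overnight, dye loaded 0.5 h 37 °C, 0.5 h room temperature · Technique – kinetic Fluo-4 NW fluorescence of intracellular calcium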
# * marks the source's active call; other numbers are inactive results; i = inactive; / = not tested or not shown; ! = a repeat was not active.
SMILES,MrgX1 antagonist,MrgX1 allo act,RGS4 block,RGS4 act,MrgX1 ag
CC(=O)OCC(=O)Nc1c(C)cc(C)cc1C,i,i,i,i,i
Cc1c(N2C(=O)/C(=C\c3ccc(N(C)C)cc3)N(C)C2=S)c(=O)n(-c2ccccc2)n1C,-4.52*,i,/,/,i
Cn1nnnc1SCC(=O)Nc1ccc(S(=O)(=O)N2CCOCC2)cc1,i,i,i,i,i
CCOC(=O)Cc1csc(NC(=O)c2sc3nc4ccc(CC)cc4cc3c2N)n1,i,i,i,i,i
COc1ccccc1NC(=O)C(Sc1ccccc1)c1ccccc1 (stereo not drawn),i,i,i,i,i
Cc1cc(N2CCC(C)CC2)nc(SCC(=O)c2ccccc2)n1,i,i,i,i,i
COc1cccc(/C=N/Nc2nc(N3CCCC3)nc(N3CCCC3)n2)c1O,i,i,i,-7.68*,i
CC(C)(C)c1cc(CCC(=O)NNC(=S)NC(=O)c2ccccc2)cc(C(C)(C)C)c1O,i,i,i,i,49.7*
COC(=O)c1sc2cc([N+](=O)[O-])cc(SCC(C)C)c2c1N,-9.24*,i,i,i,i
COc1cc(C(=O)Nc2ccc(S(=O)(=O)N3CCOCC3)cc2)c([N+](=O)[O-])cc1OC,i,i,i,i,i
CC(=O)NC(=S)Nc1ccc([N+](=O)[O-])cc1C,-8.04*,i,i,i,i
CC1(C)CC(=O)C(C2C3=C(CC(C)(C)CC3=O)Oc3c(Br)cc(Br)cc32)=C(O)C1 (stereo not drawn),i,i,i,i,52.2*
O=C(COC(=O)c1n[nH]c2ccccc12)c1cccc(Br)c1,-5.45*,i,i,i,i
CCC(C)(C)n1nnnc1C(c1ccc2ncccc2c1)N1CCN(Cc2ccc3c(c2)OCO3)CC1 (stereo not drawn),i,i,i,i,i
Cc1nc(COc2ccccc2Cl)sc1-c1ccnc(N)n1,i,i,i,i,i
O=C(CCN1CCN(c2ccc([N+](=O)[O-])cc2)CC1)c1ccc(Cl)cc1,i,i,i,i,i
Cc1cc(N/N=C\c2ccccc2)nc(-c2ccccc2O)n1,i,i,i,-7.62*,i
CCOc1ccccc1N1CCN(C(=O)c2cc(-c3cc(OC)ccc3OC)nc3ccccc23)CC1,i,i,i,-7.42*,i
O=C1/C(=C/c2ccco2)Cc2ccccc21,i,i,i,i,i
CCCC(C(=O)NC1=NCCS1)c1ccccc1 (stereo not drawn),i,i,i,i,i
CCOC(=O)C1C(=O)NC(N2CCN(Cc3ccccc3)CC2)=NC1c1ccccc1 (stereo not drawn),i,i,i,i,i
COc1cc(/C=N/N=C(N)N)ccc1OCc1ccccc1Cl,i,6.5*,i,i,i
CCNC(=S)N/N=C(\C)c1ccc(Cl)s1,i,i,i,-7.13*,i
CC(C)(C)N1CC23CCC(C[C@@H]2C1=O)O3 (stereo partly drawn),i,i,i,i,i
Cc1ccc(C)c(NC(=O)C2CC3c4ccccc4C2c2ccccc23)c1 (stereo not drawn),-5.45*,i,i,i,i
SMILES,MrgX1 antagonist,MrgX1 allo act,RGS4 block,RGS4 act,MrgX1 ag
O=C1NN(c2ccccc2)C(=O)/C1=C/c1coc2ccccc2c1=O,i,i,i,i,i
CCC(NC(=S)NC1CCCCC1)c1ccc(C(C)C)cc1 (stereo not drawn),-5.29*,i,i,-8.53*,i
CCOC(=O)c1ccc(NC(=O)N2CCN(c3ccccn3)CC2)cc1,i,i,i,-7.14*,i
Cc1ccc(C(=O)OCC(=O)c2c[nH]c3ccccc23)cc1,i,i,i,i,i
CCN(CC)c1ccc(/C=C(\C#N)c2ccccn2)cc1,-9.07*,i,i,i,i
C[n+]1c(/C=C/c2ccc(O)cc2)ccc2ccccc21,i,i,i,i,i
Cc1ccc(-c2nc3cc(N)ccc3o2)cc1,i,i,i,i,i
CCc1sc(N2C(=O)C3C4CCC(C4=C(C)C)C3C2=O)nc1-c1ccccc1 (stereo not drawn),i,i,i,-7.46*,i
Nc1nc2ccc(NC(=O)c3ccco3)cc2s1,i,i,i,i,i
Cn1c(SCC(=O)N2CCCc3ccccc32)nnc1-c1c[nH]c2ccccc12,i,i,i,i,i
CN(C)c1ccc(C(CNC(=O)c2ccc(-c3ccccc3)cc2)N2CCOCC2)cc1 (stereo not drawn),i,i,i,i,i
O=C(Nc1ccc(OC(F)(F)F)cc1)Nc1cccnc1,i,i,i,i,i
Cc1ccccc1NC(=S)N1CCC(NC(=O)c2ccco2)CC1,i,i,i,i,i
Cn1nc(-c2ccc(C(=O)NC3CCCCC3)cc2)c2ccccc2c1=O,i,9.49*,i,i,i
CCOC(CNC(=O)C(=O)Nc1cc2c3c(c1)CCN3C(=O)CC2)OCC,i,i,i,i,i
CCOC(=O)C(=O)NNc1ccc(C)cc1,-9.02*,i,i,i,i
OC1(c2cccs2)CN(c2ccc(Cl)cc2)C2=[N+]1CCCC2 (stereo not drawn),i,i,i,-9.11*,i
NNC(=O)CNC(=O)c1cccc(Br)c1,i,6.51*,i,i,i
C[C@@H]1C=CC(=O)O[C@@H]1c1ccc(Cl)cc1,i,i,i,i,i
Cn1c(=O)c(Nc2ccc(Cl)cc2)c2c3c(cccc31)C(=O)c1ccccc1-2,i,i,i,-7.01*,i
COc1cccc(OC)c1NC(=O)CN1CCN(C)CC1,i,i,i,i,i
CC(=O)Nc1sc(/C(C#N)=C/c2ccc(Cl)c(Cl)c2)nc1-c1ccc(C)cc1,/,/,i,-8.86*,/
Cc1ccc(-c2nnn(CC(=O)N3CCN(c4ccccc4)CC3)n2)o1,i,i,i,-7.58*,i
CCOc1ccc(NS(=O)(=O)c2ccc(C(=O)NCC3(N4CCCCC4)CCCCC3)cc2)cc1,-5.57*,i,i,i,i
O=C(COc1ccc(Cl)cc1Cl)NCCCCc1ccccc1,i,i,i,i,i
Cc1ccc(C(c2sc3nc(C)nn3c2O)N2CCN(c3ccccc3F)CC2)cc1 (stereo not drawn),-5.18*,i,i,i,i
O=C(NCc1ccccn1)C1CCCN(Cc2cnn(-c3ccccc3)c2-n2cccc2)C1 (stereo not drawn),i,i,i,-7.26*,i
